Test results: ChEMBL document CHEMBL1649433, “Violacein extracted from Chromobacterium violaceum inhibits Plasmodium growth in vitro and in vivo” (Antimicrob Agents Chemother, 2009)
The source made the active and inactive calls. No cut-off for these calls is given here.

Legend:
[1] = system: Plasmodium chabaudi; assay: Antimalarial activity against nonlethal Plasmodium chabaudi chabaudi AS infected in C57BL/6 mouse assessed as inhibition of parasitemia at 0.075 mg/kg/day, ip administered 1 hr post-infection and measured on day 7 post-infection; format: functional, organism-based
Procedure, shortened: (§1)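 C57BL/6 mice (7-10 per group, 7-10 weeks old, 20 ± 3 g) were infected i.p. with 10^6 P. chabaudi chabaudi AS infected erythrocytes. Violacein was given i.p. daily for 11 days (days 0-10), starting 1 h post-infection. Parasitemia was counted daily on Giemsa-stained smears (≥1,000 erythrocytes) and inhibition was calculated against untreated infected mice.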

[2] = system: Plasmodium chabaudi; assay: Antimalarial activity against lethal Plasmodium chabaudi chabaudi AJ infected in C57BL/6 mouse assessed as mouse survival rate at 7.5 mg/kg/day, ip administered 1 hr post-infection and measured on day 14 post-infection; format: functional; conditions: route intraperitoneal
Procedure, shortened: (§2)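 C57BL/6 mice, groups of 10, aged 7-10 weeks, 20 ± 3 g, infected i.p. with 106 IE of lethal P. c. chabaudi AJ; 7.5 mg/kg/day given i.p. for 11 consecutive days (days 0-10 p.i.), first dose 1 h p.i.; survival followed daily versus untreated mice; Log-Rank test.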

[3] = system: Plasmodium chabaudi; assay: Antimalarial activity against nonlethal Plasmodium chabaudi chabaudi AS infected in C57BL/6 mouse assessed as inhibition of parasitemia at 3.75 mg/kg/day, ip administered 1 hr post-infection and measured on day 5 post-infection; format: functional; conditions: route intraperitoneal
Procedure, shortened: (§3)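 C57BL/6 mice (7-10 per group, aged 7-10 weeks, 20 ± 3 g) infected i.p. with 106 IE of P. c. chabaudi AS; given daily i.p. doses of 0.75 to 7.5 mg/kg/day for 11 consecutive days (days 0-10), first dose 1 h p.i. Parasitemia counted daily in Giemsa-stained smears (≥1,000 erythrocytes) until day 12; inhibition relative to untreated mice.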

[4] = system: Plasmodium chabaudi; assay: Antimalarial activity against nonlethal Plasmodium chabaudi chabaudi AS infected in C57BL/6 mouse assessed as inhibition of parasitemia at 0.75 mg/kg/day, ip administered 1 hr post-infection and measured on day 6 post-infection; format: functional; conditions: route intraperitoneal; procedure, shortened: as §3
[5] = system: Plasmodium falciparum; assay: Antimalarial activity against Plasmodium falciparum mature blood forms (24 to 48 hrs ring stage) infected in erythrocytes after 24 hrs by [3H]hypoxanthine incorporation assay; format: functional, organism-based; conditions: in the assay text read “trophozoites and schizonts stage” for “ring stage”
Procedure, shortened: (§4)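 Synchronized (±6 h) P. falciparum 3D7 blood stages were prepared by repeated 5% sorbitol treatment. Rings (0-24 h) or trophozoites/schizonts (24-48 h) were used at 1% parasitemia and 2% final hematocrit, exposed to violacein for 24 h, and growth was read by [3H]-hypoxanthine incorporation. Inhibition % = [1 − (CPM treated − CPM uninfected RBC)/(CPM untreated − CPM uninfected RBC)] × 100. Runs were in triplicate.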

[6] = system: Plasmodium chabaudi; assay: Antimalarial activity against lethal Plasmodium chabaudi chabaudi AJ infected in C57BL/6 mouse assessed as mouse survival rate at 7.5 mg/kg/day, ip administered 1 hr post-infection and measured on day 9 post-infection; format: functional; conditions: route intraperitoneal; procedure, shortened: as §2
[7] = system: Plasmodium chabaudi; assay: Antimalarial activity against nonlethal Plasmodium chabaudi chabaudi AS infected in C57BL/6 mouse assessed as inhibition of parasitemia at 0.075 mg/kg/day, ip administered 1 hr post-infection and measured on day 5 post-infection; format: functional, organism-based; procedure, shortened: as §1
[8] = system: Plasmodium chabaudi; assay: Antimalarial activity against nonlethal Plasmodium chabaudi chabaudi AS infected in C57BL/6 mouse assessed as inhibition of parasitemia at 0.75 mg/kg/day, ip administered 1 hr post-infection and measured on day 5 post-infection; format: functional; conditions: route intraperitoneal; procedure, shortened: as §3
[9] = system: Plasmodium chabaudi; assay: Antimalarial activity against nonlethal Plasmodium chabaudi chabaudi AS infected in C57BL/6 mouse assessed as inhibition of parasitemia at 7.5 mg/kg/day, ip administered 1 hr post-infection and measured on day 8 post-infection; format: functional; conditions: route intraperitoneal; procedure, shortened: as §3
[10] = system: Plasmodium chabaudi; assay: Antimalarial activity against nonlethal Plasmodium chabaudi chabaudi AS infected in C57BL/6 mouse assessed as inhibition of parasitemia at 7.5 mg/kg/day, ip administered 1 hr post-infection and measured on day 6 post-infection; format: functional; conditions: route intraperitoneal; procedure, shortened: as §3
[11] = Toxicity in erythrocytes assessed as red blood cell density at 14 uM after 48 hrs; format: cell-based; conditions: erythrocyte
Procedure, shortened: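 Uninfected erythrocytes were cultured 48 h at 37°C with a range of violacein concentrations. Cells were counted in a Neubauer chamber. RBC density was expressed as % of the drug-free control: (RBC/mL with violacein ÷ RBC/mL without) × 100. Results are means of triplicates ± SD, with Mann-Whitney U test for significance.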

[12] = system: Plasmodium chabaudi; assay: Antimalarial activity against nonlethal Plasmodium chabaudi chabaudi AS infected in C57BL/6 mouse assessed as inhibition of parasitemia at 3.75 mg/kg/day, ip administered 1 hr post-infection and measured on day 8 post-infection; format: functional; conditions: route intraperitoneal; procedure, shortened: as §3
[13] = system: Plasmodium chabaudi; assay: Antimalarial activity against lethal Plasmodium chabaudi chabaudi AJ infected in C57BL/6 mouse assessed as mouse survival rate at 7.5 mg/kg/day, ip administered 1 hr post-infection and measured on day 16 post-infection; format: functional; conditions: route intraperitoneal; procedure, shortened: as §2
[14] = system: Plasmodium chabaudi; assay: Antimalarial activity against nonlethal Plasmodium chabaudi chabaudi AS infected in C57BL/6 mouse assessed as inhibition of parasitemia at 0.75 mg/kg/day, ip administered 1 hr post-infection and measured on day 8 post-infection; format: functional; conditions: route intraperitoneal; procedure, shortened: as §3
[15] = system: Plasmodium falciparum; assay: Antimalarial activity against Plasmodium falciparum young blood forms (0 to 24 hrs ring stage) infected in erythrocytes after 24 hrs by [3H]hypoxanthine incorporation assay; format: functional, organism-based; procedure, shortened: as §4
[16] = system: Plasmodium chabaudi; assay: Antimalarial activity against nonlethal Plasmodium chabaudi chabaudi AS infected in C57BL/6 mouse assessed as inhibition of parasitemia at 3.75 mg/kg/day, ip administered 1 hr post-infection and measured on day 6 post-infection; format: functional; conditions: route intraperitoneal; procedure, shortened: as §3
[17] = system: Plasmodium chabaudi; assay: Antimalarial activity against nonlethal Plasmodium chabaudi chabaudi AS infected in C57BL/6 mouse assessed as inhibition of parasitemia at 7.5 mg/kg/day, ip administered 1 hr post-infection and measured on day 7 post-infection; format: functional; conditions: route intraperitoneal; procedure, shortened: as §3
[18] = system: Plasmodium chabaudi; assay: Antimalarial activity against nonlethal Plasmodium chabaudi chabaudi AS infected in C57BL/6 mouse assessed as inhibition of parasitemia at 0.75 mg/kg/day, ip administered 1 hr post-infection and measured on day 7 post-infection; format: functional; conditions: route intraperitoneal; procedure, shortened: as §3
[19] = system: Plasmodium falciparum; assay: Antimalarial activity against chloroquine-resistant Plasmodium falciparum S20 infected in erythrocytes after 48 hrs by [3H]hypoxanthine incorporation assay; format: functional, organism-based
Procedure, shortened: (§5)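 Erythrocytes infected with P. falciparum at 1% parasitemia, 2% final hematocrit; growth read by [3H]-hypoxanthine incorporation after 48 h at 37°C. Inhibition % = [1 – (CPM treated IE – CPM NE)/(CPM untreated IE – CPM NE)] x 100, untreated IE as 100% growth. Triplicates, at least three times with different batches and cells; concentrations from 0.06 µM upward; IC50 from dose-response.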

[20] = system: Plasmodium chabaudi; assay: Antimalarial activity against nonlethal Plasmodium chabaudi chabaudi AS infected in C57BL/6 mouse assessed as inhibition of parasitemia at 0.075 mg/kg/day, ip administered 1 hr post-infection and measured on day 8 post-infection; format: functional; conditions: route intraperitoneal
[21] = system: Plasmodium falciparum; assay: Antimalarial activity against chloroquine-sensitive Plasmodium falciparum 3D7 infected in erythrocytes after 48 hrs by [3H]hypoxanthine incorporation assay; format: functional, organism-based; procedure, shortened: as §5
[22] = system: Plasmodium chabaudi; assay: Antimalarial activity against nonlethal Plasmodium chabaudi chabaudi AS infected in C57BL/6 mouse assessed as inhibition of parasitemia at 7.5 mg/kg/day, ip administered 5 days post-infection and measured on day 7 post-infection; format: functional; conditions: route intraperitoneal
Procedure, shortened: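 Mice infected i.p. with 106 P. c. chabaudi AS IE; 7.5 mg/kg/day given i.p. daily from day 5 p.i. (16% parasitemia) to day 10 (6 days). Parasitemia counted daily in Giemsa-stained smears (≥1,000 erythrocytes) versus untreated mice; Mann-Whitney U test.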

[23] = system: Plasmodium chabaudi; assay: Antimalarial activity against nonlethal Plasmodium chabaudi chabaudi AS infected in C57BL/6 mouse assessed as inhibition of parasitemia at 0.075 mg/kg/day, ip administered 1 hr post-infection and measured on day 6 post-infection; format: functional, organism-based; procedure, shortened: as §1
[24] = system: Plasmodium chabaudi; assay: Antimalarial activity against nonlethal Plasmodium chabaudi chabaudi AS infected in C57BL/6 mouse assessed inhibition of parasitemia at 7.5 mg/kg/day, ip for 10 days followed by compound withdrawal and measured on day 16 post-infection; format: functional; conditions: route intraperitoneal
Procedure, shortened: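 Mice infected i.p. with 106 P. c. chabaudi AS IE; 7.5 mg/kg/day given i.p. for 11 days (0-10 p.i.) from 1 h p.i., then withdrawn. Parasitemia followed in Giemsa-stained smears until day 22 p.i. versus untreated mice; Mann-Whitney U test.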

[25] = system: Plasmodium chabaudi; assay: Antimalarial activity against nonlethal Plasmodium chabaudi chabaudi AS infected in C57BL/6 mouse assessed as inhibition of parasitemia at 7.5 mg/kg/day, ip administered 1 hr post-infection and measured on day 5 post-infection; format: functional; conditions: route intraperitoneal; procedure, shortened: as §3
[26] = system: Plasmodium chabaudi; assay: Antimalarial activity against nonlethal Plasmodium chabaudi chabaudi AS infected in C57BL/6 mouse assessed as inhibition of parasitemia at 3.75 mg/kg/day, ip administered 1 hr post-infection and measured on day 7 post-infection; format: functional; conditions: route intraperitoneal; procedure, shortened: as §3

In the case of `O=C1NC(c2c[nH]c3ccc(O)cc23)=C/C1=C1\C(=O)Nc2ccccc21` [VIOLACEIN], the inhibition [1] is reported as “inactive”, the survival at 7.5 mg/kg/day [2] is reported as 14% and the inhibition in vivo at 3.75 mg/kg/day [3] is reported as 33.2%. The inhibition in vivo at 0.75 mg/kg/day [4] was 20.4%, the inhibition [5] was “Active” and the survival at 7.5 mg/kg/day [6] was 10%. The inhibition [7] was “inactive”, the inhibition in vivo at 0.75 mg/kg/day [8] was 3.58% and the inhibition in vivo at 7.5 mg/kg/day [9] was 84.7%. For the same molecule, the inhibition in vivo at 7.5 mg/kg/day [10] was 75.4%, the Activity [11] was “Toxic” and the inhibition in vivo at 3.75 mg/kg/day [12] was 75.7%. The survival at 7.5 mg/kg/day [13] was 80%, the inhibition in vivo at 0.75 mg/kg/day [14] was 48.9% and the inhibition [15] was “Active”. The inhibition in vivo at 3.75 mg/kg/day [16] was 64.9%, the inhibition in vivo at 7.5 mg/kg/day [17] was 86.9% and the inhibition in vivo at 0.75 mg/kg/day [18] was 39.2%. It also gave an IC50 [19] of 630 nM, an inhibition in vivo at 0.075 mg/kg/day [20] of 12% and an IC50 [21] of 850 nM. For the same molecule, the inhibition in vivo at 7.5 mg/kg/day [22] was 50.1%, the inhibition [23] was “inactive” and the inhibition in vivo at 7.5 mg/kg/day [24] was 59%. It also gave an inhibition in vivo at 7.5 mg/kg/day [25] of 56.5% and an inhibition in vivo at 3.75 mg/kg/day [26] of 82.1%.
